In PMC13647048 (Zoological Research, 2026):

How the values were obtained:
[1] = tested on: E. coli ATCC 25922; assay: Time-kill assay; type: cell-based, Escherichia coli; conditions: meropenem 0.015 μmol/L; not completely eradicated within this time; n=3
Summary of the method: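 E. coli ATCC 25922 was exposed to test compound at several concentrations and sampled over incubation time. Viable CFU were counted by the spread plate method. Normal saline served as negative control and meropenem as positive control.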

[2] = tested on: Escherichia coli ATCC 25922; assay: MIC, two-fold dilution, E. coli; type: cell-based; conditions: meropenem as positive control, E. coli ATCC 25922
[3] = tested on: CLP-induced septic BALB/c mice; assay: CLP-induced sepsis in mice; type: in vivo, mouse
Summary of the method: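 Male BALB/c mice, eight weeks old, 18–25 g, acclimatized 3 days, then anesthetized with xylazine 8 mg/kg plus ketamine 100 mg/kg. CLP was done under aseptic conditions; sham mice had the same surgery without CLP. Within 1 h post-surgery mice got test compound 5 mg/kg, DXM 10 mg/kg or 0.9% saline i.p. Survival was followed 72 h and clinical scoring done at 24 h. A separate cohort gave blood and organs at 12 h for cytokines.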

[4] = serum and lung, HR-CATH2 5 mg/kg or DXM 10 mg/kg i.p., 12 h post-surgery

Row | SMILES | Time to complete eradication of E. coli [1] [min] | MIC (positive control) [2] [mol/L] | Clinical scores ([3]; 24 h after CLP, DXM 10 mg/kg i.p.) | Survival ([3]; 72 h after CLP, DXM 10 mg/kg i.p., n=10 per group) | Histopathological tissue injury ([3]; lung, kidney, liver, H&E, HR-CATH2 5 mg/kg or DXM 10 mg/kg i.p. at 1 h after CLP, 12 h post-surgery) | MPO activity ([3]; lung, HR-CATH2 5 mg/kg or DXM 10 mg/kg i.p., 12 h post-surgery) | IL-1β concentration [3, 4] | IL-6 concentration [3, 4] | MCP-1 concentration [3, 4] | TNF-α concentration [3, 4]
1 | C[C@@H](O)[C@H]1C(=O)N2C(C(=O)O)=C(S[C@@H]3CN[C@H](C(=O)N(C)C)C3)[C@H](C)[C@H]12 [meropenem] | > 180 | 0.015 |  |  |  |  |  |  |  | 
2 | C[C@@H]1C[C@H]2[C@@H]3CCC4=CC(=O)C=C[C@]4(C)[C@@]3(F)[C@@H](O)C[C@]2(C)[C@@]1(O)C(=O)CO [DXM, dexamethasone] |  |  | reduced clinical scores | markedly improved survival | significantly alleviated tissue injury | significantly attenuated | significantly attenuated | significantly attenuated | significantly attenuated | significantly attenuated
